In ChEMBL document CHEMBL4130635, “2,4-Diaminoquinazolines as Dual Toll-like Receptor (TLR) 7/8 Modulators for the Treatment of Hepatitis B Virus” (J Med Chem, 2018):
Activity calls are given as the source filed them. No cut-off for these calls is given here.

How the values were obtained:
Plasma [1] = assay: Effect on cytokine profile in C57BL/6J mouse plasma assessed as IL-12p70 levels at 30 mg/kg, po by multiplex assay (reference value: 560 pg/ml); type: functional
How it was run: (§1)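 Single oral gavage in 20% HP-β-CD to healthy C57BL/6 mice, groups of 15 at 0.3, 1, 3, 10 or 30 mg/kg. Three mice per group sacrificed at 0.5, 1, 2, 4 or 7 h. Plasma and liver cytokines by multiplex, maximum level reported, rounded to nearest multiple of 5.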

Plasma [2] = assay: Proinflammatory activity in C57BL/6J mouse plasma assessed as IL-6 levels at 0.3 mg/kg, po by multiplex assay (reference value: 505 pg/ml); type: functional
[3] = test system: Toll-like receptor 7/8 (Homo sapiens); assay: Agonist activity at TLR7/8 in human PBMCs assessed as decrease in HBeAg levels in human hepatocytes infected with HBV genotype C for 12 days followed by exposure to conditioned supernatant from up to 5 uM compound treated PBMCs measured after 42 days
[4] = Cmax in cynomolgus monkey plasma at 30 mg/kg, po by LC-MS analysis; type: ADME, organism-based, Macaca fascicularis; design: dose 30 mg/kg, route oral
How it was run: (§2)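 Healthy cynomolgus monkeys received oral doses of 1, 3, 9 and 30 mg/kg, with a 2-week wash-out between doses. Systemic compound concentrations by LC−MS at 0.25, 0.5, 1, 2, 4, 8 and 24 h postdose.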

[5] = Intrinsic clearance in dog liver microsomes assessed per mg protein at 1 uM up to 60 mins; type: ADME, Canis lupus familiaris, microsome; conditions: read-out: CLH
Cynomolgus monkey [6] = assay: Induction of IFNalpha levels in cynomolgus monkey plasma at 1 mg/kg, po after 24 hrs by ELISA; type: functional, Macaca fascicularis
How it was run: (§3)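 Healthy cynomolgus monkeys given single oral doses of 1, 3, 9 and 30 mg/kg, with a 2-week wash-out planned between doses. Systemic cytokine levels in plasma were sampled at 0.5, 1, 2, 4, 9 and 24 h postdose.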

Liver [7] = assay: Effect on cytokine profile in C57BL/6J mouse liver assessed as IL-12p70 levels at 30 mg/kg, po by multiplex assay (reference value: 5 pg/g); type: functional; how it was run: as §1
Cynomolgus monkey [8] = assay: Induction of IFNalpha levels in cynomolgus monkey plasma at 9 mg/kg, po after 24 hrs by ELISA; type: functional, Macaca fascicularis; how it was run: as §3
Liver [9] = assay: Upregulation of IP-10 mRNA expression levels in C57BL/6J mouse liver at 1 mg/kg, po by RT-qPCR analysis (reference value: 1); type: functional
[10] = Stability in cynomolgus monkey hepatocytes assessed compound turnover at 1 uM after 60 mins; type: ADME, cell-based, Macaca fascicularis, Hepatocyte; conditions: read-out: Drug metabolism
Liver [11] = assay: Proinflammatory activity in C57BL/6J mouse liver assessed as IL-1beta levels at 10 mg/kg, po by multiplex assay; type: functional
[12] = Cmax in C57BL/6J mouse liver at 0.3 mg/kg, po by LC-MS analysis; type: ADME, organism-based; design: dose 0.3 mg/kg, route oral
How it was run: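 Healthy C57BL/6 mice, groups of 15, given a single oral dose (0.3, 1, 3, 10 or 30 mg/kg) in 20% HP-β-CD. Blood drawn at 0.5 h. Three mice per group sacrificed at 0.5, 1, 2, 4 or 7 h, and compound in plasma and liver measured by LC−MS. Values rounded to whole numbers.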

Liver [13] = assay: Proinflammatory activity in C57BL/6J mouse liver assessed as TNFalpha levels at 30 mg/kg, po by multiplex assay (reference value: 15 pg/g); type: functional
Plasma [14] = assay: Induction of IFNalpha levels in C57BL/6J mouse plasma at 1 mg/kg, po by ELISA; type: functional
[15] = Permeability of the compound in porcine LLC-PK1 cells expressing MDR1 at 1 uM by LC-MS/MS analysis; type: ADME, cell-based, Sus scrofa; conditions: pig, llc-pk1, 1 µM
Cynomolgus monkey [16] = assay: Effect on cytokine profile in cynomolgus monkey plasma assessed as IP10 levels at 1 mg/kg, po after 24 hrs by Luminex assay (reference value: 18.5 pg/ml); type: functional, Macaca fascicularis; how it was run: as §3
Liver [17] = assay: Proinflammatory activity in C57BL/6J mouse liver assessed as CXCL-1 levels at 30 mg/kg, po by multiplex assay (reference value: 25 pg/g); type: functional
[18] = AUC in Sprague-Dawley rat at 10 mg/kg, po; type: ADME, organism-based; conditions: in vivo
How it was run: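 Male Sprague-Dawley rats were given 10 mg/kg orally as a solution. Compound was sampled from the portal vein, the systemic circulation and the liver.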

Cynomolgus monkey [19] = assay: Proinflammatory activity in cynomolgus monkey plasma assessed as TNFalpha levels at 9 mg/kg, po after 24 hrs by Luminex assay (reference value: 285 pg/ml); type: functional, Macaca fascicularis
Liver [20] = assay: Effect on cytokine profile in C57BL/6J mouse liver assessed as IL-12p70 levels at 3 mg/kg, po by multiplex assay (reference value: 5 pg/g); type: functional, organism-based; how it was run: as §1
Cynomolgus monkey [21] = assay: Induction of ISG response in cynomolgus monkey plasma assessed as upregulation of Isg15 mRNA expression at 30 mg/kg, po after 24 hrs by Fluidigm RT-qPCR analysis (reference value: 1); type: functional, Macaca fascicularis
How it was run: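 Cynomolgus monkeys, single oral doses of 1, 3, 9 and 30 mg/kg with a planned 2-week wash-out between doses. Systemic ISG (ISG15, Mx1, OAS1) mRNA was measured by Fluidigm RT-qPCR at 1, 2, 4, 8 and 24 h postdose.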

Mus musculus = assay: Toxicity in C57BL/6J mouse assessed as change in body temperature at 1 to 30 mg/kg, po; type: organism-based; conditions: in vivo
Cynomolgus monkey [22] = assay: Effect on cytokine profile in cynomolgus monkey plasma assessed as IL-15 levels at 9 mg/kg, po after 24 hrs by Luminex assay (reference value: 20 pg/ml); type: functional, Macaca fascicularis; how it was run: as §3
Plasma [23] = assay: Effect on cytokine profile in C57BL/6J mouse plasma assessed as IL-12p70 levels at 1 mg/kg, po by multiplex assay (reference value: 560 pg/ml); type: functional; how it was run: as §1
Plasma [24] = assay: Upregulation of IP-10 mRNA expression levels in C57BL/6J mouse plasma at 30 mg/kg, po by RT-qPCR analysis (reference value: 1); type: functional
[25] = Cmax in cynomolgus monkey plasma at 1 mg/kg, po by LC-MS analysis; type: ADME, organism-based, Macaca fascicularis; design: dose 1 mg/kg, route oral; how it was run: as §2
Cynomolgus monkey [26] = assay: Plasma concentration in cynomolgus monkey at 3 mg/kg, po by LC-MS analysis; type: ADME, organism-based, Macaca fascicularis; conditions: in vivo
[27] = molecular target: TLR7 and TLR8 (Homo sapiens) (UniProt Q9NYK1+Q9NR97); assay: Agonist activity at TLR7/8 in human PBMCs co-cultured with primary human hepatocytes infected with HBV genotype C for 12 days assessed as increase in VEGF levels up to 5 uM measured after 42 days
Cynomolgus monkey [28] = assay: Proinflammatory activity in cynomolgus monkey plasma assessed as TNFalpha levels at 3 mg/kg, po after 24 hrs by Luminex assay (reference value: 285 pg/ml); type: functional, Macaca fascicularis
[29] = test system: Toll-like receptor 7/8 (Homo sapiens); assay: Agonist activity at TLR7/8 in human PBMCs assessed as decrease in intracellular HBV-rcDNA levels in human hepatocytes infected with HBV genotype C for 12 days followed by exposure to conditioned supernatant from up to 5 uM compound treated PBMCs measured after 42 days

CCC[C@@H](CCO)Nc1nc(N)nc2c(F)cccc12
Activity (Plasma [1]): 820 pg/mL | Activity (Plasma [2]): 480 pg/mL | Activity [3]: Dose-dependent effect | Cmax [4]: 2070 ng/mL | microsomal CLint at 1 µM [5]: 21 µL/min/mg | Activity (Cynomolgus monkey [6]): 3465 pg/mL | Activity (Liver [7]): 2340 pg/g | Activity (Cynomolgus monkey [8]): >51200 pg/mL | fold change (FC) (Liver [9]): 775 | metabolised at 1 h, 1 µM [10]: 98% | Activity (Liver [11]): 29525 pg/g | Cmax [12]: 32 ng/g | Activity (Liver [13]): 13600 pg/g | Activity (Plasma [14]): 180 pg/mL | permeability [15]: Permeable | Activity (Cynomolgus monkey [16]): 1690 pg/mL | Activity (Liver [17]): >83333 pg/g | AUC [18]: 49 ng·h/mL | Activity (Cynomolgus monkey [19]): 350 pg/mL | Activity (Liver [20]): Below limit of detection | fold change (FC) (Cynomolgus monkey [21]): 285 | Activity (Mus musculus): Non-Toxic | Activity (Cynomolgus monkey [22]): 75 pg/mL | Activity (Plasma [23]): 380 pg/mL | fold change (FC) (Plasma [24]): 1100 | Cmax [25]: 38 ng/mL | Cp (Cynomolgus monkey [26]): 14 ng/mL | Activity [27]: Active | Activity (Cynomolgus monkey [28]): 70 pg/mL | Activity [29]: Active
